In brackets after ≈: the same amount, converted by molar mass. Activity calls are given as the source filed them. The calls are words filed in the database; no cut-off is given here.
What was measured:
[1] = target: Long-chain fatty acid transport protein 1 (Homo sapiens, UniProt Q6PCB7); assay: Inhibition of human FLAG-tagged FATP1-mediated [1-14C] oleic acid conversion to [1-14C] oleoyl-CoA after 20 mins by scintillation counting analysis
In short: (§1)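 Purified FLAG-tagged human or mouse FATP1 run in a cell-free acyl-CoA synthetase assay. Protein incubated with 10 µM [1-14C]oleic acid, 0.5 mM ATP, 0.5 mM CoA, 5 mM MgCl2, 30 mM NaCl, 0.05% Triton X-100 and 2 mM DTT in 100 mM Tris-HCl pH 7.4 for 20 min at 37 °C. Free oleate removed by heptane washes. Aqueous-phase radioactivity counted by scintillation. FLAG-luciferase background subtracted. IC50 is the mean of n ≥ 2.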

[2] = 1-Octanol-phosphate buffered saline distribution coefficient, log D of the compound at pH 7.4; type: physicochemical
In short: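 logD measured by partitioning between 1-octanol and phosphate-buffered saline, pH 7.4.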

[3] = target: Long-chain fatty acid transport protein 1 (Mus musculus, UniProt Q60714); assay: Inhibition of mouse FLAG-tagged FATP1-mediated [1-14C] oleic acid conversion to [1-14C] oleoyl-CoA after 20 mins by scintillation counting analysis; in short: as §1
Long-chain fatty acid transport protein 1 (Mus musculus, UniProt Q60714), sequence (Q60714 whole entry): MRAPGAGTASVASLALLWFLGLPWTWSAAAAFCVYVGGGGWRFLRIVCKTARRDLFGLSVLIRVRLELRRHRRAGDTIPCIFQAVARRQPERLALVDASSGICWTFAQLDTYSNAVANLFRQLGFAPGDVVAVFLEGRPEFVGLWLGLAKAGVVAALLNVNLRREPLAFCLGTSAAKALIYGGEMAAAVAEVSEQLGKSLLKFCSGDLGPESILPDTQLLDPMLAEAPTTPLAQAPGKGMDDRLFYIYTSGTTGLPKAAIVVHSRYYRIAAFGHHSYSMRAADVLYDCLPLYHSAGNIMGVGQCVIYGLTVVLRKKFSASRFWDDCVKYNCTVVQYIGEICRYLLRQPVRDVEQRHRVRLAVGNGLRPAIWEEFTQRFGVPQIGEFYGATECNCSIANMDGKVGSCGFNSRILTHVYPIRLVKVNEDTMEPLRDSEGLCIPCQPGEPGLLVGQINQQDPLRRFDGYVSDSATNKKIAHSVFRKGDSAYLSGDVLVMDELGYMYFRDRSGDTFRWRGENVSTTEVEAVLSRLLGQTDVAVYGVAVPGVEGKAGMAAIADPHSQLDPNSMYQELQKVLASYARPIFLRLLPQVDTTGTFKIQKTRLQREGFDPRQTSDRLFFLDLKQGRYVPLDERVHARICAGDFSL

[4] = Metabolic stability in mouse liver microsomes assessed as compound remaining after 0.5 hr; type: ADME, Microsome; conditions: read-out: Stability
In short: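 Test compound incubated 0.5 h with mouse liver microsomes. Result given as percent of parent remaining.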

Mus musculus [5] = assay: In vivo inhibition of FATP1 in high-fat diet fed mouse assessed as decrease in triglyceride content in liver at 10 to 100 mg/kg, po after 4 weeks; type: functional, organism-based
In short: (§2)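 Mice kept on a high-fat diet for 4 weeks and given the compound orally at 3/10/30, 10/30/100 or 1/10/100 mg/kg. The 1–100 mg/kg series was run for 3 weeks. Triglyceride content measured in liver, white gastrocnemius and soleus, compared against HFD vehicle controls, P < 0.05.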

[6] = Fraction unbound in mouse plasma at 10 mg/kg, po; type: ADME, organism-based; design: dose 10 mg/kg, route oral
In short: (§3)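 Unbound fraction (%) measured in mouse plasma.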

[7] = Ratio of drug uptake in soleus muscle to plasma in mouse at 10 mg/kg, po after 1 week of repeated compound administration; type: ADME, organism-based; design: dose 10 mg/kg, route oral
In short: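 Mice received repeated oral dosing at 10 mg/kg for 1 week. Soleus and plasma concentrations measured 3 h after dosing. Kp taken as the soleus-to-plasma ratio.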

[8] = AUC in mouse at 10 mg/kg, po; type: ADME, organism-based; design: dose 10 mg/kg, route oral; conditions: plasma
In short: (§4)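 Single 10 mg/kg oral dose to mice in DMA/PG/(20% HPβCD in saline) 10/10/80. Values are the mean of three mice.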

[9] = Cmax in mouse at 10 mg/kg, po; type: ADME, organism-based; design: dose 10 mg/kg, route oral; conditions: in vivo; in short: as §4
[10] = Plasma protein binding in mouse at 10 mg/kg, po; type: ADME, organism-based; design: dose 10 mg/kg, route oral; conditions: read-out: PPB (converted); in short: as §3
[11] = Solubility in Japanese Pharmacopoeia first fluid; type: physicochemical; conditions: pH 1.2
[12] = Tmax in mouse at 10 mg/kg, po; type: ADME, organism-based; design: dose 10 mg/kg, route oral; conditions: in vivo; in short: as §4
Mus musculus [13] = assay: In vivo inhibition of FATP1 in high-fat diet fed mouse assessed as decrease in triglyceride content in soleus muscle at 10 to 100 mg/kg, po after 4 weeks; type: functional, organism-based; in short: as §2
[14] = Volume of distribution in mouse at 5 mg/kg, iv; type: ADME, organism-based; design: dose 5 mg/kg, route intravenous; conditions: in vivo
[15] = Solubility in Japanese Pharmacopoeia second fluid; type: physicochemical; conditions: pH 6.8
[16] = Oral bioavailability in mouse at 10 mg/kg; type: ADME, organism-based; conditions: in vivo
Mus musculus [17] = assay: In vivo inhibition of FATP1 in high-fat diet fed mouse assessed as decrease in triglyceride content in white gastrocnemius muscle at 10 to 100 mg/kg, po after 4 weeks; type: functional, organism-based; in short: as §2
Mus musculus [18] = assay: Free Cmax in mouse at 10 mg/kg, po; type: ADME, organism-based; design: dose 10 mg/kg, route oral; conditions: in vivo
In short: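 Free Cmax calculated as plasma unbound fraction (%) multiplied against the […], from mice given 10 mg/kg orally in DMA/PG/(20% HPβCD/saline) 10/10/80, n = 3.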

[19] = Clearance in mouse at 5 mg/kg, iv; type: ADME, organism-based; design: dose 5 mg/kg, route intravenous; conditions: in vivo
[20] = Clearance in mouse at 1 mg/kg, iv; type: ADME, organism-based; design: dose 1 mg/kg, route intravenous; conditions: in vivo
In short: (§5)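 Single 1 mg/kg intravenous dose to mice in DMA/PG/(20% HPβCD in saline) 10/10/80. Values are the mean of two mice.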

Mus musculus [21] = assay: In vivo inhibition of FATP1 in high-fat diet fed mouse assessed as decrease in triglyceride content in white gastrocnemius muscle at 3 to 30 mg/kg, po after 4 weeks; type: functional, organism-based; in short: as §2
Mus musculus [22] = assay: In vivo inhibition of FATP1 in high-fat diet fed mouse assessed as decrease in triglyceride content in soleus muscle at 3 to 30 mg/kg, po after 4 weeks; type: functional, organism-based; in short: as §2
Mus musculus [23] = assay: In vivo inhibition of FATP1 in high-fat diet fed mouse assessed as decrease in triglyceride content in liver at 3 to 30 mg/kg, po after 4 weeks; type: functional, organism-based; in short: as §2
[24] = Volume of distribution in mouse at 1 mg/kg, iv; type: ADME, organism-based; design: dose 1 mg/kg, route intravenous; conditions: in vivo; in short: as §5
Mus musculus [25] = assay: In vivo inhibition of FATP1 in high-fat diet fed mouse assessed as decrease in triglyceride content in white gastrocnemius muscle at 1 to 100 mg/kg, po after 3 weeks
Mus musculus [26] = assay: In vivo inhibition of FATP1 in high-fat diet fed mouse assessed as decrease in triglyceride content in soleus muscle at 1 to 100 mg/kg, po after 3 weeks
Mus musculus [27] = assay: In vivo inhibition of FATP1 in high-fat diet fed mouse assessed as decrease in triglyceride content in liver at 1 to 100 mg/kg, po after 3 weeks

Long-chain fatty acid transport protein 1 (Homo sapiens, UniProt Q6PCB7), sequence (Q6PCB7 whole entry): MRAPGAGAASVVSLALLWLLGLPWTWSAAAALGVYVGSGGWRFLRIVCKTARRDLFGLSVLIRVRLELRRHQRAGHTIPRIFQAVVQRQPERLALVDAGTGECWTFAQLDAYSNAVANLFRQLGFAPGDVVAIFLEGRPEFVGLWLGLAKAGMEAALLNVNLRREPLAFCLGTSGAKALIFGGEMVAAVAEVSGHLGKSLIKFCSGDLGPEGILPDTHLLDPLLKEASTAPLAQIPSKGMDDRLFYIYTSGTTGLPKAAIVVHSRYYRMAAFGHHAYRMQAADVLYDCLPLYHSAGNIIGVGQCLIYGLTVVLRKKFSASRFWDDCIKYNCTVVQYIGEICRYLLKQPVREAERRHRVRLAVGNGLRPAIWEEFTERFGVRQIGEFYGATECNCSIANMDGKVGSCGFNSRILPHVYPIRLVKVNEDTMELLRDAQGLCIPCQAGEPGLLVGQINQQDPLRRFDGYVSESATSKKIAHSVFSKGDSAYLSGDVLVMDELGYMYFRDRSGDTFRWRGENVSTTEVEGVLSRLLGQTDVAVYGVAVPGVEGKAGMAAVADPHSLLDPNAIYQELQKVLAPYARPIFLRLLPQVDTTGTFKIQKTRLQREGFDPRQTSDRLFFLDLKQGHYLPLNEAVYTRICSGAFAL

Row | SMILES | IC50 [1] [nM] | logD [2] | IC50 [3] [nM] | remaining at 0.5 h [4] [%] | also measured
1 | Cc1nc(NC(=O)CN2CCN(c3ccc(F)cc3)CC2)sc1C | 430 | 3.7 | 1700 | 56 | 
2 | O=C(CN1CCN(c2ccc(F)cn2)CC1)c1coc2ccccc12 | 470 | 3.9 | 1900 | 76 | 
3 | Cc1nc2ccccn2c1C(=O)CN1CCN(c2ccccc2)CC1 | 3000 |  |  |  | 
4 | O=C(CN1CCN(c2ncccn2)CC1)Nc1nc2c(s1)CCCC2 | > 1000 | 3.7 | > 10000 |  | 
5 | O=C(CN1CCN(c2ccc(F)cc2)CC1)Nc1nccs1 | > 1000 | 2.8 | > 10000 |  | 
6 | Cc1ccc(N2CCN(CC(=O)Nc3nc4c(s3)CCCC4)CC2)cc1 | 250 | 4.8 | > 10000 |  | 
7 | O=C(CN1CCN(c2ccc(F)cc2)CC1)Nc1nc2ccccc2s1 | 490 | 4.4 | > 10000 |  | 
8 | O=C(CN1CCN(c2ccc(F)cn2)CC1)c1c[nH]c2ccccc12 | > 1000 |  | > 10000 |  | 
9 | O=C(CN1CCN(c2cccnc2)CC1)Nc1nc2c(s1)CCCC2 | > 1000 | 3.3 | > 10000 |  | 
10 | O=C(CN1CCN(c2ccncc2)CC1)Nc1nc2c(s1)CCCC2 | > 1000 | 2 | > 10000 |  | 
11 | O=C(CN1CCN(C(=O)c2ccccc2)CC1)Nc1nc2c(s1)CCCC2 | > 1000 | 2.1 | > 10000 |  | 
12 | O=C(CN1CCN(c2ccc(F)cn2)CC1)c1ncc2ccccn12 | > 1000 |  | > 10000 |  | 
13 | O=C(CN1CCN(c2cccc(F)c2)CC1)Nc1nc2c(s1)CCCC2 | > 1000 |  | > 10000 |  | 
14 | O=C(CN1CCN(c2ccc(F)cn2)CC1)c1n[nH]c2ccccc12 | > 1000 | 2.8 | > 10000 |  | 
15 | O=C(CN1CCN(C2CCCCC2)CC1)Nc1nc2c(s1)CCCC2 | > 1000 | 3 | > 10000 |  | 
16 | O=C(CN1CCN(c2nccs2)CC1)Nc1nc2c(s1)CCCC2 | 520 | 3.8 | 7900 |  | 
17 | O=C(CN1CCN(c2ccc(F)cc2)CC1)Nc1nc2c(s1)CCC2 | 490 | 4 | > 10000 |  | 
18 | CCN(C(=O)CN1CCN(c2ccc(F)cn2)CC1)c1nc2c(s1)CCCC2 | 780 |  | > 10000 |  | 

Further compounds by falling IC50 [1], results first:

Row | IC50 [1] [nM] | logD [2] | IC50 [3] [nM] | remaining at 0.5 h [4] [%] | SMILES | also measured
19 | 430 | 2.8 | 390 | 52 | Cc1nc2ccccn2c1C(=O)CN1CCN(c2ccc(F)cn2)CC1 | clearance [20]: 6.4 mL/min/kg; fraction unbound [6]: 0.275; inhibition (Mus musculus [21]): inactive; Kp at 168 h [7]: 1.1; AUC [8]: 5500 ng·h/mL; Cmax [9]: 2200 ng/mL; inhibition (Mus musculus [22]): inactive; solubility [11]: > 700 µg/mL; Tmax [12]: 19.8 min; inhibition (Mus musculus [23]): inactive; Vd [24]: 0.2 L/kg; solubility [15]: 350 µg/mL (≈ 990 µM); bioavailability [16]: 21%; fCmax (Mus musculus [18]): 0.61 µg/mL
20 | 330 | 2.5 | 1100 | 84 | O=C(CN1CCN(c2ccc(F)cn2)CC1)c1cnn2ccccc12 | 
21 | 280 | 4.3 | 9000 |  | O=C(CN1CCN(c2ccccc2)CC1)Nc1nc2c(s1)CCCC2 | 
22 | 200 | 3.9 | 4900 |  | O=C(CN1CCN(c2ccccn2)CC1)Nc1nc2c(s1)CCCC2 | 
23 | 190 | 2.5 | 400 | 55 | Cc1nc2n(c1C(=O)CN1CCN(c3ccc(F)cn3)CC1)CCCC2 | 
24 | 180 | 3 | 5400 | 53 | O=C(CN1CCN(c2ccc(F)cc2)CC1)Nc1nc2c(o1)CCCC2 | 
25 | 130 | 2.5 | 290 | 98 | O=C(CN1CCN(c2ccc(F)cn2)CC1)c1cnc2ccccn12 | 
26 | 120 | 5 | 2000 |  | O=C(CN1CCN(c2ccc(F)cc2)CC1)Nc1nc2c(s1)CCCCC2 | 
27 | 100 | 2.7 | 1700 | 63 | O=C(CN1CCN(c2ccc(F)cn2)CC1)Nc1nc2c(o1)CCCC2 | 
28 | 100 | 2.1 | 160 | 86 | O=C(CN1CCN(c2ccc(F)cn2)CC1)c1cnc2n1CCCC2 | 
29 | 77 | 4.5 | 4000 | 42 | O=C(CN1CCN(c2ccc(F)cc2)CC1)Nc1nc2c(s1)CCCC2 | 
30 | 46 | 4.1 | 600 | 63 | O=C(CN1CCN(c2ccc(F)cn2)CC1)Nc1nc2c(s1)CCCC2 | clearance [20]: 5 mL/min/kg; fraction unbound [6]: 0.0015; inhibition (Mus musculus [25]): inactive; Kp at 168 h [7]: 0.03; AUC [8]: 36000 ng·h/mL; Cmax [9]: 5500 ng/mL; inhibition (Mus musculus [26]): inactive; solubility [11]: 700 µg/mL (≈ 1860 µM); inhibition (Mus musculus [27]): inactive; Tmax [12]: 19.8 min; Vd [24]: 0.57 L/kg; solubility [15]: 2.4 µg/mL (≈ 6.39 µM); bioavailability [16]: 100%; fCmax (Mus musculus [18]): 0.0083 µg/mL
31 | 41 | 3.9 | 620 | 65 | CN(C(=O)CN1CCN(c2ccc(F)cn2)CC1)c1nc2c(s1)CCCC2 | 
32 | 26 | 5.1 | 5100 | 30 | CC1CCc2sc(NC(=O)CN3CCN(c4ccc(F)cc4)CC3)nc2C1 (stereo unspecified) | inhibition (Mus musculus [5]): inactive; fraction unbound [6]: 0.0043; Kp at 168 h [7]: 0.33; AUC [8]: 2300 ng·h/mL; Cmax [9]: 1800 ng/mL; fraction unbound [10]: 0.0043; solubility [11]: 540 µg/mL (≈ 1390 µM); Tmax [12]: 15 min; inhibition (Mus musculus [13]): inactive; Vd [14]: 1.5 L/kg; solubility [15]: 0.7 µg/mL (≈ 1.8 µM); bioavailability [16]: 62%; inhibition (Mus musculus [17]): inactive; fCmax (Mus musculus [18]): 0.0077 µg/mL; clearance [19]: 46 mL/min/kg

From ChEMBL document CHEMBL2375259, “Arylpiperazines as fatty acid transport protein 1 (FATP1) inhibitors with improved potency and pharmacokinetic properties” (Bioorg Med Chem Lett, 2013)
